Compound activity deposited in PubChem BioAssay by SRMLSC.
Many of the other results were omitted from the sample, so hits are more common in it than they were.
PostGolgi ctrl = inhibits growth of the yeast control strain; efflux-deficient yeast background strain, growth absorbance A615, 16 h; inhibition, % at 10 µM; 98,000 tested, 5% active; AID 738
PostGolgi yeast = growth inhibition of a yeast mutant, post-Golgi transport screen; post-Golgi transport phenotypic cell assay; 98,000 tested, 0.9% active; inhibition, % at 10 µM;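 also: yeast cells grown in 1536-well plates; yeast grown about 18 h at 30C before absorbance read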
Yeast life ext = extends the lifespan of yeast; S. cerevisiae growth with nicotinamide, OD615; deaD strain in restrictive glucose medium; inhibition of the nicotinamide effect, % at 10 µM; 130,000 tested, 0.68% active; AID 775;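 active = inhibition above a set limit, placed 3 SD over the median of all compounds, cut at about 26% in these data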;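 also: 0% = nicotinamide-treated wells and 100% = cells grown without nicotinamide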
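Assay system: engineered S. cerevisiae DeaD replicative-lifespan strain, galactose-grown log-phase cells; Buffer or medium: CSMM-D glucose medium, restrictive; Probe or stimulus: nicotinamide 1.5 mM; Compound: single dose 10 µM compound, 0.25% DMSO; Schedule: 4 h preincubation then 48 h treatment at 30 °C; Technique: OD615 measurement.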
Yeast growth inh = chemicals that inhibit yeast BB579 growth in restrictive medium (lifespan-shortening candidates); S. cerevisiae BB579 growth, OD615, 48 h; AID 804; 140,000 tested, 0.51% active; inhibition, % at 10 µM;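 active = inhibition above a set limit, 3 SD over the mean compound inhibition, cut at about 44% in these data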
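Test system: S. cerevisiae DeaD strain BB579 yeast; Medium: restrictive CSMM-D medium; Compound: one dose, 10 µM compound with 0.25% DMSO; Incubation: 4 h cell preincubation, 48 h compound exposure, 30 °C humidified; Signal: OD at 615 nm; Benchmarks: amphotericin B at 10 µg/mL as positive control.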
* = called active by the depositor; . = no result given. Rule as the data show it, unless noted: active = inhibition above about 30%; inactive = the rest.

SMILES	PostGolgi ctrl	PostGolgi yeast	Yeast life ext	Yeast growth inh
CCC(=O)Nc1c(C#N)c2nc3ccccc3nc2n1C1CCCCC1	37.0*	1.9	-17.1	-32.4
O=C1CN(S(=O)(=O)c2ccccc2)CCN1S(=O)(=O)c1ccccc1	.	.	1.2	-32.5
CS(=O)(=O)N(CCc1ccccc1)CC(=O)NCc1ccco1	20.8	-8.3	-10.1	8.6
Cc1ccc(CN(C(=O)c2csnn2)C(C(=O)NC2CCCC2)c2ccc(C)o2)cc1 (configuration not stated)	.	.	.	-19.5
Cc1cc2c(n1-c1ccc(Br)cc1)CC(C)(C)CC2=O	40.0*	0.3	7.3	-16.5
COc1cc(C2C(C#N)=C(N)Oc3cc(O)ccc32)cc2c1OCO2 (configuration not stated)	9.1	-7.2	-5.5	-37.2
O=C(CCCc1nc(-c2ccc(Cl)cc2)no1)Nc1cccnc1	88.3*	53.6*	-19.2	-65.4
Cc1cc(C)c[n+](CC(=O)c2cc3ccccc3oc2=O)c1	-1.5	-5.8	4.8	-35.6
Cc1ccc(-c2nc3c(=O)n(C)c4ccccc4c3o2)cc1	77.0*	11.5	-22.4	35.5
Cc1nc(NS(=O)(=O)c2cccs2)c2c3c(sc2n1)CCC3	29.4	-3.0	17.5	5.5
Cc1ccc(C2=NN3C(C2)c2ccccc2OC32C(=O)Nc3ccccc32)cc1 (configuration not stated)	18.2	-4.8	-21.1	-29.3
CC1CCC2(CC1)NC(=O)N(CC(=O)NC(=O)NC1CCCC1)C2=O (configuration not stated)	1.2	-9.7	-5.9	-35.0
O=C1C(=C2CCCCC2)SC(=S)N1Cc1ccco1	15.5	-0.6	-4.1	-20.9
Cc1nnc(Sc2nc3ccccc3o2)c2ccccc12	1.1	-1.5	-7.3	0.9
COc1ccc(C(=O)/C(=C/c2cccs2)c2nc3ccccc3o2)cc1	37.5*	1.0	3.4	-35.0
O=C(/C=C/c1ccccc1)CC(O)(c1ccccc1)C(F)(F)F (configuration not stated)	70.5*	5.6	34.9*	-26.5
CN1CCN(CCCNC(=O)c2ccc3c(c2)N(Cc2ccccc2)CCS3)CC1	-3.9	-6.4	-8.4	30.8
CCOC(=O)C/C(C)=N/NC(=O)Nc1ccccc1	.	.	30.8*	-28.0
Cc1ccc(C(=C2C3C=CC2C2C(=O)NC(=O)C32)c2ccc(C)cc2)cc1 (configuration not stated)	55.1*	-1.2	-7.2	-55.6
CCCC(c1nnnn1Cc1ccc(OC)cc1)N1CCN(c2ccccc2)CC1 (configuration not stated)	30.5*	3.2	15.0	-30.9
COc1cc(CCN2C(=O)c3cccc4cccc(c34)C2=O)c(S(=O)(=O)NCCCO)cc1OC	0.3	0.2	2.3	-18.6
Cn1nc(-c2ccc(N3CCOCC3)c(NS(=O)(=O)c3ccc(Cl)cc3)c2)c2ccccc2c1=O	30.4*	-11.1	-11.3	-29.7
COc1ccc(OCc2nnc(SC(C)C(=O)Nc3nccs3)n2-c2ccccc2)cc1 (configuration not stated)	3.8	2.1	-19.9	-0.6
CC1CC(C)CN(C(=O)CSCC(=O)Nc2nc(-c3cccs3)cs2)C1 (configuration not stated)	71.7*	5.1	-8.1	-65.7
CCCCn1c(NC(=O)c2ccccc2Cl)c(C#N)c2nc3ccccc3nc21	18.5	33.4*	-11.1	-9.2
SMILES	PostGolgi ctrl	PostGolgi yeast	Yeast life ext	Yeast growth inh
COc1ccc2c(c1OC)C(=O)OC2Nn1cncn1 (configuration not stated)	-3.1	-0.8	50.7*	-56.5
COc1cccc(-c2nnc3sc(-c4ccccc4)nn23)c1	.	.	.	-16.8
O=C(NCCCN1CCOCC1)c1cccs1	0.6	-1.6	-10.6	7.8
CC(=O)Cc1nsc(NC(=O)c2ccc(COc3ccccc3)o2)n1	0.3	0.1	-15.9	-20.9
O=C(O)CCCC(=O)Nc1ccc(C(=O)NCc2cccnc2)cc1	36.3*	-15.4	-6.9	-77.6
O=C(/C=C/c1ccccc1)CC(O)(c1ccccc1)C(F)(F)C(F)F (configuration not stated)	65.6*	8.2	40.2*	-41.5
O=C1NCN(c2ccccc2)C12CCN(c1nnnn1-c1ccccc1)CC2	8.1	7.9	-20.3	12.4
Cn1c2ccccc2c2cc(C(=O)O)ccc21	6.6	18.6	-11.7	76.9*
O=C(NCc1ccc(Cl)cc1)c1ccccc1Oc1ccccc1	33.2*	-8.3	-10.1	-43.9
Nc1nnc(C(c2ccccc2)c2ccccc2)s1	4.3	-4.6	-8.2	-76.4
CC(C)NC(=O)c1onc(CSc2ccccc2F)c1C(=O)O	38.8*	-2.2	1.2	-27.3
CCC1(C)Cc2c(sc3nnn(Cc4ccccc4Cl)c(=O)c23)CO1 (configuration not stated)	16.2	0.7	9.4	-52.7
CCOC(=O)c1c(C)[nH]c(C(=O)C(C)OC(=O)c2cccc(OCc3c(C)noc3C)c2)c1C (configuration not stated)	7.8	-6.4	-0.2	-47.5
Cc1ccc(OCCOCCOc2cccc3cccnc23)c(Br)c1	.	.	4.1	-23.8
COCCNc1ccnc2c(Cl)cccc12	.	.	9.4	-30.9
Cn1c(=O)[nH]c(=O)c2c1nc(N1CCCCC1)n2CC(O)CN1CCCCC1 (configuration not stated)	-3.9	18.8	44.7*	2.3
CCN1C(=O)S/C(=C/c2ccc(Sc3nc4ccccc4[nH]3)o2)C1=O	.	.	8.2	-49.4
Cc1ccc(NC(=O)c2sc3ccccc3c2Cl)nc1	31.2*	-1.1	-7.6	-15.4
O=C(COC(=O)C12CC3CC(CC(C3)C1)C2)NC12CC3CC(CC(C3)C1)C2	33.0*	13.4	7.2	-39.5
COc1ccc(N2CCN(C(c3nnnn3CCc3ccccc3)C(C)C)CC2)cc1 (configuration not stated)	34.9*	8.8	-11.7	-53.6
O=[N+]([O-])c1ccc2c(c1)C=C1CCCCC1(N1CCCC1)O2 (configuration not stated)	.	.	-5.3	-38.4
CCN(CC)CCNS(=O)(=O)c1ccc(OC)c(Br)c1	1.7	2.5	-15.9	-20.4
N#C/C(=C/c1ccc(Sc2nc3ccccc3[nH]2)o1)c1cccc(Br)c1	31.9*	-0.5	-0.2	-24.4
Cn1c(CNc2ccc(Cl)cc2)nnc1SCc1ccccc1	95.9*	105.3*	-0.7	-26.9
c1ccc2c(c1)oc1c(NCC3CCCO3)ncnc12 (configuration not stated)	8.2	0.5	-25.7	-12.4
SMILES	PostGolgi ctrl	PostGolgi yeast	Yeast life ext	Yeast growth inh
CCOC(=O)/C(C#N)=C\c1ccc(OCC(=O)Nc2ccc(C)cc2C)c(OC)c1	11.8	-2.5	-4.6	-38.8
O=C(Cn1c(S(=O)(=O)Cc2ccccc2)nc2ccccc21)N1CCCCC1	34.9*	-18.3	-4.5	6.7
CNc1cc(CSC)nc(SCc2ccc(Cl)c(Cl)c2)n1	35.0*	27.4	-3.5	-40.0
CCOC(=O)C1CCCn2c1nc1sc3c(c1c2=O)CCCC3 (configuration not stated)	38.2*	-6.6	-15.2	-68.5
Clc1ccc2[nH]c3c(c2c1)CCc1cn[nH]c1-3	57.3*	74.0*	-29.4	100.3*
CCc1ccc2[nH]c(=O)c(CN(Cc3ccc4c(c3)OCO4)Cc3nnnn3C3CCCC3)cc2c1	15.1	-2.3	-5.6	-36.2
CC(C)c1ccc(NC(=O)COC(=O)CSc2nnc(N)s2)cc1	.	.	-0.1	-3.2
COc1ccc(S(=O)(=O)/N=C2/C=CC(=O)C(C)=C2C)cc1	7.0	5.7	-4.8	-45.8
CCOC(=O)c1c(NC(=O)CSc2nnnn2-c2ccc(OC)cc2)sc(C)c1C	0.8	0.3	-4.1	42.3
NC(=O)c1sc2nc(-c3ccco3)ccc2c1N	-5.7	0.2	-24.5	53.3*
